According to paper PMC9558494 (Angewandte Chemie (International Ed. in English), 2022):
Each block holds one molecule with its values, some of them ahead of it.

What was measured:
LogD octanol/PBS pH 7.4 = type: physicochemical
Microsomal stability = type: in vitro ADME, human; conditions: for half-life at 1 µM: both, human, liver microsomes, pH 7.4; for HLM Cl: human liver microsomes
Stability in plasma = type: in vitro ADME; conditions: both, human
[1] = test system: SIINFEKL OVA-derived antigen presentation in HEK cells; test: Antigen presentation assay; type: cell-based; conditions: HEK cells where LSIINFEKL is endogenously produced, 24 h
ERAP2 = ERAP2 (Homo sapiens, UniProt Q6P179); test: ERAP2 activity assay using R-AMC substrate; type: biochemical
Chain of ERAP2 (Q6P179 whole entry): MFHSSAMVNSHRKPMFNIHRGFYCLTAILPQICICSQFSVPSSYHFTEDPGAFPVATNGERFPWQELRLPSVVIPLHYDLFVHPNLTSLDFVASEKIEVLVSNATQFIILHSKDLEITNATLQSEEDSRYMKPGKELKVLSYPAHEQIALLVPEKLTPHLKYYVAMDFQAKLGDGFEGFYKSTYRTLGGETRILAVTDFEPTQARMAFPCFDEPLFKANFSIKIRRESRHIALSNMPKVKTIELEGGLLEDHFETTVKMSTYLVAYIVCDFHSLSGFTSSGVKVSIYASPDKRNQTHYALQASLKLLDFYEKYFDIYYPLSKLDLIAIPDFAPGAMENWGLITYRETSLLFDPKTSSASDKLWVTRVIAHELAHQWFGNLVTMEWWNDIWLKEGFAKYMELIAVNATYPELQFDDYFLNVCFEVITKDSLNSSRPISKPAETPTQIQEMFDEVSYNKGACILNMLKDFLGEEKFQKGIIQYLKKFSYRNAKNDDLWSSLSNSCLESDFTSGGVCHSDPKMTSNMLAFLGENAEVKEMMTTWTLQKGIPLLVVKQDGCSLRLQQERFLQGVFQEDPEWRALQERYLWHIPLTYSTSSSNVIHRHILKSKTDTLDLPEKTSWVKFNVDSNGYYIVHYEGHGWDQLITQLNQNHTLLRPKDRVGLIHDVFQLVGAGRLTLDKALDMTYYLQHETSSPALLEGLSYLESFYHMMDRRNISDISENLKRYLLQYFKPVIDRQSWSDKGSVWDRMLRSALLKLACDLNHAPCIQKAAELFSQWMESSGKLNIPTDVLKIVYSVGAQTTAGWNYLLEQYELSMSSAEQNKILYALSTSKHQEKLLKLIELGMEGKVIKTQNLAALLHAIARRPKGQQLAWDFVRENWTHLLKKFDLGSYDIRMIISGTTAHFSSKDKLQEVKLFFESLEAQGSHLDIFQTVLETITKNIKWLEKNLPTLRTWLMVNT

[2] = Pharmacokinetics in mouse; type: in vivo, mice
Method in brief: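 Female mice received a single i.p. dose of 50 mg/kg. Derived parameters were elimination-phase half-life (T1/2 β, min), Cmax (μM), Tmax (min) and AUC extrapolated to infinity (AUC0‑∞, min μM).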

[3] = female, CD-1, mouse, plasma, ip, 50 mg/kg

- logD at 2 h (LogD octanol/PBS pH 7.4): 1.81
- half-life at 1 µM (Microsomal stability): > 0.667 h
- HLM Cl (Microsomal stability): 21 µL/min/g
- half-life at 10 µM (Stability in plasma): > 6 h
SMILES: COc1ccc(C[C@@H](C(=O)NO)n2cc(CNS(=O)(=O)c3ccc(-c4ccccn4)s3)nn2)cc1 [4 e]

- logD at 2 h (LogD octanol/PBS pH 7.4): 4.11
- half-life at 10 µM (Stability in plasma): > 6 h
SMILES: O=C(NO)[C@H](Cc1ccc(Oc2ccccc2)cc1)n1cc(CNS(=O)(=O)c2ccc(-c3ccccn3)s2)nn1 [4 f]
- effect on SIINFEKL antigen presentation [1]: dose‐dependent effect

- IC50 (ERAP2): 12 µM
SMILES: O=C(C[C@@H](Cc1c[nH]c2ccccc12)n1cc(CNS(=O)(=O)c2ccc(-c3ccccc3)s2)nn1)NO [2 b]

- inhibition at 100 µM (ERAP2; read-out: %inh at 100 μM): 43%
- ERAP2 activity in words (ERAP2; replacement of the phenol group by an indole): complete loss of activity
SMILES: O=C(NO)[C@@H](Cc1c[nH]c2ccccc12)n1cc(CNS(=O)(=O)c2ccc(-c3ccccc3)s2)nn1 [4 b]

- IC50 (ERAP2): 0.76 µM
SMILES: O=C(NO)[C@H](Cc1ccc(O)cc1)n1cc(CNS(=O)(=O)c2ccc(-c3ccccc3)s2)nn1 [4 a]

- IC50 (ERAP2): 2.29 µM
SMILES: O=C(C[C@@H](Cc1ccc2ccccc2c1)n1cc(CNS(=O)(=O)c2ccc(-c3ccccc3)s2)nn1)NO [2 c]

SMILES: COc1ccc(C[C@@H](C(=O)NO)n2cc(CNS(=O)(=O)c3ccc(-c4ccccc4)s3)nn2)cc1 [4 d]
- effect on SIINFEKL antigen presentation [1]: dose‐dependent effect
- logD at 2 h (LogD octanol/PBS pH 7.4): 2.99
- half-life at 1 µM (Microsomal stability): > 0.667 h
- HLM Cl (Microsomal stability): 50 µL/min/g
- half-life at 10 µM (Stability in plasma): > 6 h
- AUC [2, 3]: 12.9 µM·h
- Cmax [2, 3]: 18 µM
- tolerability of the dose ([2]; mice, 50 mg kg^−1, i. p.): tolerated
